In ChEMBL document CHEMBL1123902, “Synthesis and antiinflammatory and analgesic activity of 5-aroyl-1,2-dihydro-3H-pyrrolo[1,2-a]pyrrole-1-carboxylic acids. The 6-substituted compounds” (1987):

Tests used:
Assay type in all cases: functional
Rattus norvegicus [1] = species: Rattus norvegicus; assay: Antiinflammatory activity was determined to inhibit cotton pellet granuloma in rats with respcet to Indomethacin
Mus musculus = species: Mus musculus; assay: Analgesic activity in mice by phenyl quinone-induced writhing assay with respect to aspirin.
Summary of the method: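 Phenylquinone-induced writhing in mice; potency expressed as ED50 with 95% confidence limits, relative to aspirin as reference; number of mice recorded per test.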

Rattus norvegicus [2] = species: Rattus norvegicus; assay: Gastrointestinal erosive activity was determined by 7-day chronic assay in rats; settings: 168 h, read-out: MED
Summary of the method: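 Chronic 7-day gastrointestinal erosion assay in rats; read-out is the minimum dose producing erosion (MED).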

Rattus norvegicus [3] = species: Rattus norvegicus; assay: Antiinflammatory activity was determined to inhibit adjuvant-induced arthritis in rats with respect to naproxen
Rattus norvegicus [4] = assay: Antiinflammatory activity was determined by inhibition of carrageenan-induced edema in rat paw with respect to phenylbutazone
Summary of the method: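 Carrageenan-induced rat paw edema; potency expressed as ED30 relative to phenylbutazone as reference; number of rats recorded.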

[5] = Ratio of MED GI erosion to ED30 for carrageenan rat paw was determined
Summary of the method: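 Therapeutic ratio calculated as the minimum erosive dose from the 7-day rat gastrointestinal erosion assay divided by the ED30 from the carrageenan rat paw edema assay.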

Rattus norvegicus [6] = species: Rattus norvegicus; assay: Antiinflammatory activity was determined by inhibition of cotton pellet granuloma in rats with respcet to Indomethacin
Rattus norvegicus [7] = species: Rattus norvegicus; assay: Antiinflammatory activity was determined by inhibition of adjuvant-induced arthritis in rats with respect to naproxen
Rattus norvegicus [8] = species: Rattus norvegicus; assay: Antiinflammatory activity was determined by inhibition of cotton pellet granuloma in rats with respect to Indomethacin

SMILES | relative potency (Rattus norvegicus [1]) | relative potency (Mus musculus) | minimal effective dose (Rattus norvegicus [2]) | relative potency (Rattus norvegicus [3]) | relative potency (Rattus norvegicus [4]) | Therapeutic index [5] | relative potency (Rattus norvegicus [6]) | relative potency (Rattus norvegicus [7]) | relative potency (Rattus norvegicus [8]) | ED30 (Rattus norvegicus [4])
COc1ccc2cc([C@H](C)C(=O)O)ccc2c1 [NAPROXEN] | 0.2 | 7 | 30 mg/kg | 1 | 11 | 22 |  |  |  | 
C1CCC(NC2CCCCC2)CC1.Cc1cc2n(c1C(=O)c1ccccc1)CCC2(C)C(=O)O (stereo not given) |  | 40 |  |  | < 7 |  |  |  |  | 
Cc1cc2n(c1C(=O)c1ccc(Cl)cc1)CCC2C(=O)O (stereo not given) |  | 167 | 0.6 mg/kg |  | 122 | 5 | 2 | 3.5 |  | 
Cc1cc(CC(=O)O)n(C)c1C(=O)c1ccc(Cl)cc1 [ZOMEPIRAC] |  | 36 |  |  | 26 | 17 |  |  |  | 
Cc1cc2n(c1C(=O)c1ccccc1)CCC2C(=O)O (stereo not given) |  | 250 | 1.7 mg/kg |  | 43 | 5 |  | 1 | 1 | 
COCCc1cc2n(c1C(=O)c1ccc(F)cc1)CCC2C(=O)O (stereo not given) |  | 1.1 |  |  |  |  |  |  |  | ≤ 0.3 mg/kg
COCCCc1cc2n(c1C(=O)c1ccc(Cl)cc1)CCC2C(=O)O (stereo not given) |  | ≥ 1.5 |  |  | 1.2 |  |  |  |  | 
CCc1cc2n(c1C(=O)c1ccccc1)CCC2C(=O)O (stereo not given) |  | 108 |  |  | 26 |  |  |  |  | 
COc1ccc(C(=O)c2c(C)cc3n2CCC3C(=O)O)cc1 (stereo not given) |  | 130 |  |  | 73 |  |  |  |  | 
COc1ccc2c(c1)c(CC(=O)O)c(C)n2C(=O)c1ccc(Cl)cc1 [INDOMETHACIN] | 1 | 60 |  | 7 | 16 |  |  |  |  | 
Cc1ccc(C(=O)c2c(Cl)cc3n2CCC3C(=O)O)cc1 (stereo not given) |  | 158 | 5 mg/kg |  | 32 | 11 | 0.2 | 11 |  | 
O=C(c1ccc(F)cc1)c1c(Cl)cc2n1CCC2C(=O)O (stereo not given) |  | 151 | ~0.3 mg/kg |  | 139 | 3 | 1 | 13 |  | 
Cc1ccc(C(=O)c2c(C)cc3n2CCC3C(=O)O)cc1 (stereo not given) |  | 250 | 2.5 mg/kg |  | 43 | 7 | 0.7 | 3 |  | 
CS(=O)(=O)c1ccc(C(=O)c2c(Cl)cc3n2CCC3C(=O)O)cc1 (stereo not given) |  | ≤ 0.8 |  |  | < 1 |  |  |  |  | 
COCCCc1cc2n(c1C(=O)c1ccc(F)cc1)CCC2C(=O)O (stereo not given) |  | ~1 |  |  | < 3 |  |  |  |  | 
CSc1ccc(C(=O)c2c(Cl)cc3n2CCC3C(=O)O)cc1 (stereo not given) |  | 100 |  |  | 68 |  |  |  |  | 
Cc1cc2n(c1C(=O)c1ccc(F)cc1)CCC2C(=O)O (stereo not given) |  | 302 | 1.2 mg/kg |  | 103 | 12 | 1 | 3 |  | 
O=C(c1ccc(Cl)cc1)c1c(Cl)cc2n1CCC2C(=O)O (stereo not given) |  | 167 | ~0.2 mg/kg |  | 88 | 1 | 3 | 40 |  | 
COCCc1cc2n(c1C(=O)c1ccccc1)CCC2C(=O)O (stereo not given) |  | 7.6 |  |  |  |  |  |  |  | ≤ 0.3 mg/kg
COCCc1cc2n(c1C(=O)c1ccc(Cl)cc1)CCC2C(=O)O (stereo not given) |  | 5 |  |  |  |  |  |  |  | < 0.3 mg/kg
O=C(c1ccc(F)cc1)c1c(Br)cc2n1CCC2C(=O)O (stereo not given) |  | 120 |  |  | 96 |  |  |  |  | 
O=C(c1ccccc1)c1c(Br)cc2n1CCC2C(=O)O (stereo not given) |  | 314 |  |  | 7.4 |  |  |  |  | 
CCc1cc2n(c1C(=O)c1ccc(F)cc1)CCC2C(=O)O (stereo not given) |  | 121 |  |  | 46 |  |  |  |  | 
COCCCc1cc2n(c1C(=O)c1ccccc1)CCC2C(=O)O (stereo not given) |  | ≤ 3 |  |  | < 10 |  |  |  |  | 
COc1ccc(C(=O)c2c(Cl)cc3n2CCC3C(=O)O)cc1 (stereo not given) |  | 201 | ~1.3 mg/kg |  | 55 | 5 | 0.7 | 4 |  | 
O=C(c1ccccc1)c1c(Cl)cc2n1CCC2C(=O)O (stereo not given) |  | 246 | ~1.7 mg/kg |  | 10 | 1 | 0.6 | < 8 |  | 
